≈ marks a conversion by molar mass, not a printed value. Calls of active or inactive are those of the source. The calls are words filed in the database; no cut-off is given here.
Key:
Pseudomonas aeruginosa [1] = assay: Downregulation of sodB gene expression in Pseudomonas aeruginosa PAO1 assessed as fold decrease at 25 ug/ml by RT-qPCR analysis; assay type: functional; settings: dose 25.0 µg/ml
Pseudomonas aeruginosa [2] = assay: Downregulation of pqsR gene expression in Pseudomonas aeruginosa PAO1 assessed as fold decrease at 25 ug/ml by RT-qPCR analysis; assay type: functional; settings: dose 25 µg/ml
Pseudomonas aeruginosa [3] = assay: Downregulation of rhlR gene expression in Pseudomonas aeruginosa PAO1 assessed as fold decrease at 25 ug/ml by RT-qPCR analysis; assay type: functional; settings: dose 25 µg/ml
[4] = Inhibition of quorum sensing system in Chromobacterium violaceum CV026
Method in brief: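 Plate screen. CV026 grown overnight in LB with 50 μg ml−1 kanamycin; 15 μl seeded into 15 ml LB agar (1.0% agarose) containing 20 μM C4-HSL. PAO1 plates run in parallel. Test colonies inoculated by toothpick, incubated overnight at 37 °C. Ring of colourless viable cells around the colony scored as inhibition.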

Pseudomonas aeruginosa [5] = assay: Antibacterial activity against Pseudomonas aeruginosa PAO1 by serial dilution method; assay type: functional
Method in brief: (§1)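 PAO1 in LB, 37 °C. MIC by CLSI 2-fold serial dilution in Mueller–Hinton broth, inoculum 1–5 × 10^5 CFU mL−1, DMSO stocks. Growth curves: overnight culture diluted to OD600 = 0.05, subcultured to mid-log, rediluted to OD600 = 0.05, 3 mL with compound; OD620 read at 1, 3, 5, 7, 9, 11 and 24 h at 37 °C; DMSO negative control.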

Pseudomonas aeruginosa [6] = assay: Antibacterial activity against Pseudomonas aeruginosa PAO1 assessed as bacterial growth inhibition at 6.25 to 25 ug/ml by serial dilution method; assay type: functional, organism-based; settings: dose 6.25-25 µg/ml; method in brief: as §1
[7] = Inhibition of quorum sensing system in Pseudomonas aeruginosa PAO1 assessed as reduction in C4-HSL level at 50 ug/ml incubated for 24 hrs by LC-MS/MS method; settings: dose 50.0 µg/ml
[8] = Inhibition of quorum sensing system in Pseudomonas aeruginosa PAO1 assessed as reduction in 3-oxo-C12-HSL level at 25 ug/ml incubated for 24 hrs by LC-MS/MS method; settings: dose 25.0 µg/ml
Pseudomonas aeruginosa [9] = assay: Inhibition of biofilm formation in Pseudomonas aeruginosa PAO1 at 6.25 ug/ml incubated for 24 hrs crystal violet staining based assay; assay type: functional
Method in brief: (§2)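 PAO1 grown statically for 24 h in LB ± compound in 24-well plates. Planktonic cells removed; attached cells stained with 0.05% crystal violet, rinsed, dissolved in 95% ethanol, read at OD570. DMSO negative, resveratrol positive control; SD from three independent experiments.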

Pseudomonas aeruginosa [10] = assay: Inhibition of biofilm formation in Pseudomonas aeruginosa PAO1 at 25 ug/ml incubated for 24 hrs crystal violet staining based assay; assay type: functional; method in brief: as §2
Pseudomonas aeruginosa [11] = assay: Induction of biofilm eradication in Pseudomonas aeruginosa PAO1 at 25 ug/ml by crystal violet staining based assay; assay type: functional; settings: dose 25 µg/ml
Method in brief: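 PAO1 biofilms grown overnight at 37 °C in LB in 24-well plates, washed with PBS, then fresh LB with compound added and grown overnight again. Washed, methanol-fixed, crystal violet stained, ethanol solubilised, read at OD570. DMSO negative, resveratrol positive control.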

Pseudomonas aeruginosa [12] = assay: Anti-virulence effect in Pseudomonas aeruginosa PAO1 assessed as decrease in protease level at 25 ug/ml; assay type: functional; set-up: scale not given: the % may be the effect or the level left; settings: dose 25 µg/ml
Method in brief: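 Overnight PAO1 culture diluted 1:100 into LB with compound (6.25–25 μg mL−1), grown at 37 °C and 180 rpm; DMSO and RSV (25 μg mL−1) as controls. Culture supernatant mixed with 2% azocasein in 1 M Tris–HCl pH 8.0 for 15 min at 37 °C. Reaction stopped with 10% TCA, centrifuged, NaOH added, read at OD440.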

Pseudomonas aeruginosa [13] = assay: Anti-virulence effect in Pseudomonas aeruginosa PAO1 assessed as inhibition of pyocyanin production at 6.25 ug/ml; assay type: functional; set-up: scale not given: the % may be the effect or the level left; settings: dose 6.25 µg/ml
Method in brief: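 Overnight PAO1 culture in LB at 37 °C, diluted to OD600 0.05 and subcultured 5–7 h to mid-log phase, then re-diluted to OD600 0.05. Grown 18 h at 37 °C and 200 rpm with compound (6.25, 12.5, 25 μg mL−1) or DMSO. Supernatant extracted into chloroform, back-extracted into 0.2 M HCl, read at 520 nm.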

Pseudomonas aeruginosa [14] = assay: Anti-virulence effect in Pseudomonas aeruginosa PAO1 assessed as inhibition of EPS production at 25 ug/ml; assay type: functional; set-up: scale not given: the % may be the effect or the level left; settings: dose 25 µg/ml
Method in brief: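 PAO1 grown with compound (6.25–25 μg mL−1) in 24-well plates for 24 h at 37 °C and 180 rpm; DMSO and RSV (25 μg mL−1) as controls. Biofilms washed with water, then treated with 0.9% NaCl, 5% phenol and 0.2% hydrazine sulfate. Held 1 h in the dark, read at OD490. Three independent experiments.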

Compound: Cc1cccc(C#N)c1Cc1c[nH]c2ccccc12
- fold change (FC) (Pseudomonas aeruginosa [1]): 1.82
- fold change (FC) (Pseudomonas aeruginosa [2]): 7.41
- fold change (FC) (Pseudomonas aeruginosa [3]): 9.71
- inhibition [4]: Active; Showed Higher Activity
- MIC (Pseudomonas aeruginosa [5]): 96 µg/mL (≈ 390 µM)
- Activity (Pseudomonas aeruginosa [6]): inactive
- inhibition [7]: 19%
- inhibition [8]: 60%
- inhibition at 6.25 µg/mL (Pseudomonas aeruginosa [9]): 32%
- inhibition at 25 µg/mL (Pseudomonas aeruginosa [10]): 70%
- Activity (Pseudomonas aeruginosa [11]): 57%
- Activity (Pseudomonas aeruginosa [12]): 51%
- Activity (Pseudomonas aeruginosa [13]): 41%
- Activity (Pseudomonas aeruginosa [14]): 37%
